ChEMBL document CHEMBL1126657, “Benzylamine antioxidants: relationship between structure, peroxyl radical scavenging, lipid peroxidation inhibition, and cytoprotection” (1993)
≈ marks a conversion by molar mass, not a printed value. Calls of active or inactive are those of the source. The calls are words filed in the database; no cut-off is given here.

Legend:
[1] = Percent inhibition of 2,2'-azobis(2-amidinopropane)dihydrochloride induced decay of (R)-phycoerythrin fluorescence emission; assay type: functional; set-up: concentration or dose not given beside the values; details: dose or concentration not given here
Procedure, shortened: (§1)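 R-PE (4.5 × 10⁻⁸ M stock) was mixed with test agent (3 μM stock; 1 μM final) in 75 mM phosphate buffer pH 7.0 and equilibrated 5 min at 37 °C. AAPH (12 mM stock, freshly made) was then added. Fluorescence (ex 544, em 590 nm) was read every 5 min for 25 min and normalized to 0 min. Percent inhibition at 15 min = (sample − AAPH)/(control − AAPH) × 100, n = 4.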

[2] = species on record: Oryctolagus cuniculus; assay: Inhibition of iron-dependent peroxidation of rabbit vesicular membrane lipids (minimum test concentration that gave greater than 50% inhibition).; assay type: functional
Procedure, shortened: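 Lipids from rabbit brain vesicular membranes were peroxidized in an iron-dependent system. Value is the minimum tested concentration giving ≥50% inhibition (μM), n = 3.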

[3] = species on record: Rattus norvegicus; assay: Percent viability of rat hippocampal neurons exposed to hydrogen peroxide (50 uM) in the presence of the test agent (5 uM); assay type: functional
Procedure, shortened: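 Primary rat hippocampal neuron cultures were given test agent (5 μM) and exposed for 15 min to H2O2 (50 μM). Survival was scored by vital dye staining 18 h later. n = 3 cultures prepared on different days, mean ± SD.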

[4] = tested on: Rattus norvegicus; assay: Hypotensive effect in anesthetized normotensive rat expressed as effective dose; No effect; assay type: functional, organism-based
[5] = tested on: Rattus norvegicus; assay: Hypotensive effect in anesthetized normotensive rat expressed as effective dose; assay type: functional
[6] = percent inhibition of 2,2'-azobis(2-amidinopropane)dihydrochloride induced decay of (R)-phycoerythrin fluorescence emission; assay type: functional; set-up: concentration or dose not given beside the values; details: dose or concentration not given here; procedure, shortened: as §1
[7] = tested on: Rattus norvegicus; assay: Hypotensive effect in up to 0.1 mg/kg, slight pressor response (~16-17%) at 1 mg/kg; assay type: functional, organism-based
[8] = tested on: Rattus norvegicus; assay: Hypotensive effect in anesthetized normotensive rat expressed as effective dose; Study; assay type: functional, organism-based

Compound	MIC [2] [µM]	inhibition [1] [%]	Cell viability [3] [%]	ED20 [4]	ED20 [5] [mg/kg]	inhibition [6] [%]	ED20 [7]	ED20 [8]
CNCc1cc(OC)c(O)c(OC)c1.Cl	> 100	75.8	7.5	inactive	–	–	–	–
CC(C)Oc1cc(CN2CCN(CCO)CC2)cc(OC(C)C)c1O.Cl.Cl	> 100	71.6	45.3	inactive	–	–	–	–
CCCCCNCc1cc(OC)c(O)c(OC)c1.Cl	> 100	61.6	29	inactive	–	–	–	–
COc1cc(CN(C)C)cc(OC)c1O.Cl	> 100	69	5.2	inactive	–	–	–	–
CCCOc1cc(CN(C)C)cc(OCCC)c1O.Cl	30	91.8	31.3	–	1	–	–	–
CCOc1cc(CN(C)C)cc(OCC)c1O.Cl	100	71.6	14.7	inactive	–	–	–	–
CCCCCCNCc1cc(OC)c(O)c(OC)c1.Cl	100	65.2	42.6	inactive	–	–	–	–
CCCNCc1cc(OC)c(O)c(OC)c1.Cl	> 100	80.1	13.3	inactive	–	–	–	–
CC(C)Oc1cc(CN(C)C)cc(OC(C)C)c1O.Cl	> 100	69.3	35.8	inactive	–	–	–	–
CCCCCCCNCc1cc(OC)c(O)c(OC)c1.Cl	30	–	48.3	–	–	63.5	–	–
CCNCc1cc(OC)c(O)c(OC)c1.Cl	> 100	71.8	3.1	inactive	–	–	–	–
CCCCNCc1cc(OC)c(O)c(OC)c1.Cl	> 100	62.4	17.1	inactive	–	–	–	–
CCCCCNCc1cc(OC(C)C)c(O)c(OC(C)C)c1.Cl	30	–	42.8	–	> 1	–	–	–
CCCN(CCC)Cc1cc(OC)c(O)c(OC)c1.Cl	> 100	63.7	5.4	inactive	–	–	–	–
CCCCN(CCCC)Cc1cc(OC)c(O)c(OC)c1.Cl	> 100	66.6	26.4	inactive	–	–	–	–
CCCCCN(CCCCC)Cc1cc(OC)c(O)c(OC)c1.Cl	30	50.6	35.5	–	> 1	–	–	–
CCN(CC)Cc1cc(OC)c(O)c(OC)c1.Cl	> 100	66.7	3.7	inactive	–	–	–	–

More lines, in order of falling MIC [2], values ahead:

MIC [2] [µM]	Compound	inhibition [1] [%]	Cell viability [3] [%]	ED20 [4]	ED20 [5] [mg/kg]	inhibition [6] [%]	ED20 [7]	ED20 [8]
30	COc1cc(CN(CC(C)C)CC(C)C)cc(OC)c1O.Cl	63.7	28.7	inactive	–	–	–	–
30	CCCCCCCOc1c(O)cc(CN2CCN(CCO)CC2)cc1O.Cl.Cl	–	50.3	–	–	60.3	–	–
30	CCCCCCCOc1c(O)cc(CN(C)C)cc1O.Cl	–	47	–	–	43.8	–	–
10	CCCCCCCNCc1cc(OC(C)C)c(O)c(OC(C)C)c1.Cl	–	43.5	–	> 1	–	–	–
10	CCC(CC)Oc1cc(CN(C)C)cc(OC(CC)CC)c1O.Cl	66.8	15.2	–	0.42	–	–	–
10	CCCCCCCCNCc1cc(OC)c(O)c(OC)c1.Cl	–	59.8	–	–	60.9	Pressor	–
10	CCCCOc1cc(CN(C)C)cc(OCCCC)c1O.Cl	73.3	35.8	–	1	–	–	–
10	CN(C)Cc1cc(OC2CCCC2)c(O)c(OC2CCCC2)c1.Cl	74.3	28.9	–	–	–	–	Study
5.3	CCCCCCCCCNCc1cc(OC)c(O)c(OC)c1.Cl	–	47.1	–	–	52.9	Pressor	–
3 (≈ 0.637 µg/mL)	CCCOC(=O)c1cc(O)c(O)c(O)c1 [PROPYL GALLATE]	–	–	–	–	40	–	–
2.3	CCCCCCCOc1cc(CN(C)C)cc(OC)c1O.Cl	–	44	–	> 1	62.5	–	–
2.3	CCCCCOc1cc(CN(C)C)cc(OCCCCC)c1O.Cl	44.9	51.2	–	–	–	–	Study
2.3	CCCCCCCOc1cc(CN2CCN(CCO)CC2)cc(OC)c1O.Cl.Cl	–	63	–	> 1	64.4	–	–
1	CCCCCCOc1cc(CN(C)C)cc(OCCCCCC)c1O.Cl	–	73.1	–	0.36	17.6	–	–
1	CCCCCCCOc1cc(CN(C)C)cc(OCCCCCCC)c1O.Cl	–	75.7	–	–	7.2	–	–
